# The list is not random: actives were taken first. Their share in the collection is about 1.2%.
# FN deposition inh – fibronectin deposition inhibition. 350,000 tested, 0.086% active. AID 743247. AH1F fibroblasts, Alexa488-fibronectin deposition fluorescence, overnight. inhibition, % at 12.6 µM;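 active means mean inhibition across replicates of 30% or more, regardless of how many single replicates reach that level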;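 further: positive control wells lacked labelled fibronectin entirely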
#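 Assay system: AH1F fibroblasts assembling fluorescent fibronectin matrix; Amount: 10000 AH1F cells per well; Buffer or medium: DMEM, 2% serum; Probe or stimulus: Alexa488-fibronectin, 24 nM final in well; Doses: single compound dose, delivered by pin transfer; Incubation: 1 h adhesion, overnight exposure; Measured by: fluorescence 485/525 nm; Read-out: fibronectin deposition inhibition.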
# ABHD5 PLIN5 PPI – blocks binding of human ABHD5 to perilipin-5; Q00G26+Q8WTS1; Split G. princeps luciferase complementation, luminescence, 4 h; inhibition, % at 4 µM; 360,000 tested, 0.78% active; AID 602281;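 active means inhibition above the mean inhibition across every tested compound plus 3 SD, cut at about 22% in these data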;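 further: 0% = DMSO only wells and the 100% control is not disclosed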
# Target sequence (Q00G26 whole entry, looked up): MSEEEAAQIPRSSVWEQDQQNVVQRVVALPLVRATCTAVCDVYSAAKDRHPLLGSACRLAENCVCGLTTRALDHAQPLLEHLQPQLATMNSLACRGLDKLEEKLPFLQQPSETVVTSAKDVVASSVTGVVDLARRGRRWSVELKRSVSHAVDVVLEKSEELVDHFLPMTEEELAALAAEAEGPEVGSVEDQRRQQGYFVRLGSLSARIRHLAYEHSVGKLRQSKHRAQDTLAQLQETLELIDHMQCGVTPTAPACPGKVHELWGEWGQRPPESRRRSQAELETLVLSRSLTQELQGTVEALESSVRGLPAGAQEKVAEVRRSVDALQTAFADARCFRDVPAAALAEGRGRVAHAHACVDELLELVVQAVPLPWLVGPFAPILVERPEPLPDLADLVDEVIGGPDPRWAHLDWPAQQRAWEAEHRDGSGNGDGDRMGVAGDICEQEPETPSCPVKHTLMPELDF
# Target sequence (Q8WTS1 whole entry, looked up): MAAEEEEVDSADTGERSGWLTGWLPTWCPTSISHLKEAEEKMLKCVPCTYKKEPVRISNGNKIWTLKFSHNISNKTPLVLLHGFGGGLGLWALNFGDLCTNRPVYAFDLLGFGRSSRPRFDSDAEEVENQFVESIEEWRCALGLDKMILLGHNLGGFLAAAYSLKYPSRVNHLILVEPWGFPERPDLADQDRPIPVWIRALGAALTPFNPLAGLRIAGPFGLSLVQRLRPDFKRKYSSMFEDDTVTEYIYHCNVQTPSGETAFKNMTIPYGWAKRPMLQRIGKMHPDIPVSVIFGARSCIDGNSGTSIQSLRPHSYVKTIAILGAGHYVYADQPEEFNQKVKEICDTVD
# A3G deaminase – inhibitors of human APOBEC3G DNA deaminase; inhibition, % at 20 µM; 330,000 tested, 0.28% active; recombinant A3G, ssDNA deamination FAM/TAMRA fluorescence; Q9HC16;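 active means inhibition of at least 40% at 20 µM, with no more than 30% in the related APOBEC3A deaminase screen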;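 further: plate controls were DMSO wells with A3G for no effect and wells lacking A3G enzyme for full effect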
# A3A deaminase – blocks human APOBEC3A ssDNA deamination | P31941 | inhibition, % at 20 µM | recombinant A3A, FAM/TAMRA ssDNA deamination fluorescence | 330,000 tested, 0.41% active | AID 493011;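 active means at least 40% inhibition at 20 µM here, with at most 30% in a related deaminase screen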;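 further: plate controls were A3A with DMSO for no effect and wells lacking A3A enzyme for full effect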
# APOBEC3A confirm – APOBEC3A (human) deaminase inhibition, confirmed. shares compounds with A3A deaminase. recombinant A3A, ssDNA deaminase UDG fluorescence assay. inhibition, % at 20 µM. 1,400 tested, 63% active;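 active means inhibition reaching a set limit, 80% of the first screen's cutoff, at 20 µM in any replicate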;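 further: plate controls were DMSO wells with A3A for no effect and wells lacking A3A enzyme for full effect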
# UDG ctr A3A – inhibits UDG, flagging false APOBEC3A inhibitors; shares compounds with A3A deaminase; UDG counterscreen, FAM/TAMRA uracil oligo fluorescence; inhibition, % at 20 µM; 1,000 tested, under 10 active; AID 504714; call rule not given here
# Active calls of the source: *; . = no result shown.
SMILES,FN deposition inh,ABHD5 PLIN5 PPI,A3G deaminase,A3A deaminase,APOBEC3A confirm,UDG ctr A3A
CC(=O)N1C[C@@H]2C(c3ccccc3)[C@H](C1)N2CC(F)(F)F (some centres not stated),8.6,.,.,.,.,.
N=C1/C(=C/c2ccc(Br)o2)C(=O)N=C2SC(CC(=O)N3CCCC3)=NN12,7.0,2.8,17.9,43.4*,45.0*,.
Cc1nnc(SC(C)C(=O)Nc2nccs2)s1 (configuration not stated),-3.5,0.0,5.4,71.4*,12.7,.
COc1ccc(C=C(C(=O)c2ccccc2)c2ccccc2)cc1,5.8,-2.6,.,.,.,.
COc1ccc(OCC(=O)Nn2c(-c3ccc(OC)cc3)nc3ccccc3c2=O)cc1,-6.1,2.5,2.9,2.5,.,.
Cc1cc(C)cc(N=C2NC(=O)/C(=C/c3cccs3)S2)c1,9.7,0.3,13.2,42.0*,26.3,.
CCC(=O)Nc1ccc2c(c1)C(=O)N(C)C[C@@H](OC)[C@@H](C)CN(Cc1cncnc1)[C@@H](C)CO2,2.9,.,.,.,.,.
Cc1ccc(CCCOC(=O)C[N+]2(C)CCOCC2)cc1,1.2,-2.9,23.8,42.2*,89.1*,4.1
Cc1ccc(OCCN2C(=O)C(=O)c3cc(C)ccc32)cc1,-8.1,8.5,-4.7,1.2,.,.
Cc1cccc(C)c1NC(=O)C(C1CC1)n1c(=O)c(-c2ccccc2)nc2ccccc21 (configuration not stated),-10.2,3.2,.,.,.,.
CN1CCN(C2Cc3cc(Cl)ccc3Sc3cc(F)ccc32)CC1 (configuration not stated),2.3,10.0,-3.7,4.0,.,.
Cc1ccc(S(=O)(=O)Nc2ccc(Nc3ccccc3)cc2)cc1,-0.6,-4.2,-3.1,-0.3,.,.
COc1ccccc1NCCC(=O)OCC(=O)NCc1ccco1,.,-2.9,25.1,44.4*,23.8*,1.1
C[C@@H]1CN([C@@H](C)CO)S(=O)(=O)c2ccc(-c3ccc(F)cc3)cc2O[C@@H]1CN(C)S(C)(=O)=O,2.2,.,.,.,.,.
CN1C(=O)c2cc(NC(=O)c3ccccc3)ccc2OC[C@@H]2O[C@@H](CC(=O)NCC3CC3)CC[C@@H]21,-24.7,.,.,.,.,.
CO[C@H]1CN(C)C(=O)c2cc(NC(C)=O)ccc2OC[C@@H](C)N(C(=O)c2ccc(F)cc2)C[C@@H]1C,-18.4,.,.,.,.,.
COc1ccc(OC)c(-c2nnc(NC(=O)C(C)Sc3nncn3C)s2)c1 (configuration not stated),8.5,14.1,-1.7,-3.5,.,.
COc1ccc(N(CC(=O)NCC(C)C)S(=O)(=O)c2ccccc2)cc1,.,-2.1,8.6,40.7*,10.1,.
CC(=O)N(C)C[C@@H]1Oc2cc(-c3ccccc3F)ccc2S(=O)(=O)N([C@H](C)CO)C[C@@H]1C,-1.1,.,.,.,.,.
Cc1cc(C)cc(N2CC(c3nc4ccccc4n3C)CC2=O)c1 (configuration not stated),1.3,0.3,21.4,58.4*,45.9*,-0.8
Cc1ccc(/C=C/C(=O)c2c(C)cc(C)[nH]c2=O)cc1,.,18.6,-2.9,6.7,.,.
Cc1cc(-c2ccccc2)nc2c(Br)c(C(=O)O)nn12,.,-5.3,22.7,42.2*,40.1*,-1.9
Fc1ccccc1Sc1ccccc1CNC1=NCCN1,-2.7,5.0,-4.1,62.9*,90.9*,-0.5
CCCC(=O)Nc1ccc2c(c1)OC[C@H](C)N(CCC(F)(F)F)C[C@H](C)[C@@H](OC)CN(C)C2=O,4.8,.,.,.,.,.
O=C(/C=C/c1cccc([N+](=O)[O-])c1)N1CCN(c2ccccn2)CC1,3.8,-3.1,-5.2,1.9,.,.
SMILES,FN deposition inh,ABHD5 PLIN5 PPI,A3G deaminase,A3A deaminase,APOBEC3A confirm,UDG ctr A3A
Cc1ccn(CCC(=O)N2CCc3ccccc32)n1,2.9,0.5,-2.2,90.9*,-8.0,-0.7
N#C[C@H]1[C@@H](c2ccc(C#CC3CCCC3)cc2)[C@@H](CO)N1C(=O)c1cccc(F)c1,-0.9,.,.,.,.,.
CCCCn1c(=NC(=O)c2ccco2)c(C(=O)OCC)cc2c(=O)n3ccccc3nc21,-5.6,28.0*,1.8,2.5,.,.
C[C@H](CO)N1C[C@H](C)[C@H](CN(C)C(=O)Nc2ccc(F)cc2)OCCCC[C@H](C)Oc2ccc(NC(=O)Nc3ccccc3)cc2C1=O,4.3,.,.,.,.,.
CCN1CCN(S(=O)(=O)c2ccc(Cl)c(C(=O)Nc3ccccc3N3CCOCC3)c2)CC1,1.3,6.0,4.0,52.6*,57.3*,-1.3
COC(=O)[C@H]1[C@H](CO)[C@H]2Cn3c(ccc(-c4cncnc4)c3=O)[C@H]2N1CCC(F)(F)F,3.7,.,.,.,.,.
CCN1CCN(c2ccc(S(=O)(=O)N3CCOCC3)cc2NC(=O)c2ccc(Cl)cc2Cl)CC1,-3.3,1.3,4.5,44.8*,23.9,.
Cc1ccccc1C[n+]1cccc2ccccc21,-8.7,8.3,-8.0,-5.1,.,.
CCN1CCN(S(=O)(=O)c2ccc(Cl)c(C(=O)Nc3cc(Cl)ccc3N3CCOCC3)c2)CC1,0.3,12.9,27.6,54.0*,58.3*,-0.3
CCn1c(C)cc(/C=C2\NC(=O)N(CC(=O)Nc3ccc(F)cc3)C2=O)c1C,14.8,1.8,9.9,66.0*,74.1*,1.9
COc1ccc(C2Nc3ccccc3C(=O)N2Cc2ccco2)cc1COc1ccc(NC(C)=O)cc1 (configuration not stated),-9.2,8.8,-1.0,0.0,.,.
O=C(COC(=O)CSc1ccc(Br)cc1)NCc1ccco1,-9.9,6.0,-5.6,-3.1,.,.
COCCN1C(=NCCCOC(C)C)N[C@@H](c2ccccc2)C(C(=O)OC)=C1C,-0.6,-0.1,29.5,62.4*,67.0*,3.0
COc1cc(/C=C2/C(=O)CNC2=O)ccc1O,2.0,0.3,-3.1,-2.3,.,.
COc1ccccc1N/C=C/c1onc(C)c1[N+](=O)[O-],0.4,5.2,-9.9,-1.2,.,.
N#Cc1ccc2sn(-c3ccccc3)c(=O)c2c1,.,34.1*,.,.,.,.
O=C(Cc1cccs1)NNC(=S)NCc1ccco1,.,0.2,-6.9,77.9*,-3.6,-3.1
CCNC1=C(Cl)C(=O)c2ccccc2C1=O,1.6,-2.3,-2.3,6.8,.,.
N=c1c(C(=O)NCc2ccc(F)cc2)cc2c(=O)n3ccccc3nc2n1Cc1ccco1,.,19.8,9.3,5.5,.,.
CCCCn1c(=NC(=O)c2cccnc2)c(C(=O)OCC)cc2c(=O)n3ccccc3nc21,-1.8,-4.9,.,.,.,.
CCCNC(=O)C[C@H]1CC[C@H]2[C@@H](COC[C@@H](O)CN2C(=O)C2CCOCC2)O1,3.0,.,.,.,.,.
CCCCn1c(N)c(-c2nc3ccccc3o2)c2c([N+](=O)[O-])nn(C)c(=O)c21,-13.1,-4.1,7.6,52.8*,0.9,.
CC(C)C[C@H]1CNC(=S)N1C[C@H]1CCCN1C[C@H](Cc1ccc(O)cc1)N1C[C@H](Cc2ccc(O)cc2)N(CC2CCCCCC2)C1=S,7.1,26.6*,.,.,.,.
C=CCN=C1N[C@@H](c2ccccc2)C(C(=O)OC)=C(C)N1CCOC,-1.4,-15.7,6.4,51.1*,70.7*,-3.8
